# In ChEMBL document CHEMBL2346608, “New annelated thieno[2,3-e][1,2,3]triazolo[1,5-a]pyrimidines, with potent anticancer activity, designed through VLAK protocol” (2013):
# What was measured:
# Assay type in all cases: functional
# UO-31 = assay: Antiproliferative activity against human UO31 cells after 48 hrs by sulforhodamine B assay; settings: UO-31, 48 h
# How it was run: (§1)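 Cells in RPMI 1640 with 5% FBS and 2 mM L-glutamine were seeded at 5000–40,000/well according to doubling time and preincubated 24 h at 37 °C in 5% CO2. Time-zero plates were TCA-fixed when drug was added. Five 10-fold or ½-log dilutions from DMSO stocks were added for 48 h. After SRB staining, A515 was read and GI50 derived from [(Ti−Tz)/(C−Tz)]×100 = 50.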
# HOP-92 = assay: Antiproliferative activity against human HOP92 cells after 48 hrs by sulforhodamine B assay; settings: HOP-92, 48 h
# How it was run: (§2)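 Cells grown in RPMI 1640 with 5% FBS and 2 mM L-glutamine, plated at 5000–40,000 cells/well and preincubated 24 h at 37 °C, 5% CO2. Five drug concentrations (10-fold or ½-log dilutions from DMSO stocks) applied for 48 h. TCA-fixed (final 10% adherent, 16% suspension), SRB-stained, A515 read. Growth versus time-zero and control wells gave GI50, TGI, LC50.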
# [1] = Antiproliferative activity against human Hs 578T cells after 48 hrs by sulforhodamine B assay; how it was run: as §2
# CAKI-1 = assay: Antiproliferative activity against human CAKI-1 cells after 48 hrs by sulforhodamine B assay; settings: CAKI-1, 48 h; how it was run: as §2
# HOP-62 = assay: Antiproliferative activity against human HOP62 cells after 48 hrs by sulforhodamine B assay; settings: HOP-62, 48 h; how it was run: as §2
# SK-MEL-28 = assay: Antiproliferative activity against human SK-MEL-28 cells after 48 hrs by sulforhodamine B assay; settings: SK-MEL-28, 48 h; how it was run: as §2
# MCF7 = assay: Antiproliferative activity against human MCF7 cells after 48 hrs by sulforhodamine B assay; settings: MCF7, 48 h; how it was run: as §2
# SNB-75 = assay: Antiproliferative activity against human SNB75 cells after 48 hrs by sulforhodamine B assay; settings: SNB-75, 48 h; how it was run: as §1
# KM12 = assay: Antiproliferative activity against human KM12 cells after 48 hrs by sulforhodamine B assay; settings: KM12, 48 h; how it was run: as §2
# CCRF-CEM = assay: Antiproliferative activity against human CCRF-CEM cells after 48 hrs by sulforhodamine B assay; how it was run: as §2
# RPMI-8226 = assay: Antiproliferative activity against human RPMI8226 cells after 48 hrs by sulforhodamine B assay; settings: RPMI-8226, 48 h; how it was run: as §2
# OVCAR-8 = assay: Antiproliferative activity against human OVCAR8 cells after 48 hrs by sulforhodamine B assay; settings: OVCAR-8, 48 h; how it was run: as §2
# SK-MEL-5 = assay: Antiproliferative activity against human SK-MEL-5 cells after 48 hrs by sulforhodamine B assay; settings: SK-MEL-5, 48 h; how it was run: as §2
# SF-268 = assay: Antiproliferative activity against human SF268 cells after 48 hrs by sulforhodamine B assay; settings: SF-268, 48 h; how it was run: as §2
# Malme-3M = assay: Antiproliferative activity against human MALME-3M cells after 48 hrs by sulforhodamine B assay; how it was run: as §2
# NCI-H23 = assay: Antiproliferative activity against human NCI-H23 cells after 48 hrs by sulforhodamine B assay; settings: NCI-H23, 48 h; how it was run: as §2
# NCI-H460 = assay: Antiproliferative activity against human NCI-H460 cells after 48 hrs by sulforhodamine B assay; settings: NCI-H460, 48 h; how it was run: as §2
# UACC-257 = assay: Antiproliferative activity against human UACC257 cells after 48 hrs by sulforhodamine B assay; settings: UACC-257, 48 h; how it was run: as §1
# M14 = assay: Antiproliferative activity against human M14 cells after 48 hrs by sulforhodamine B assay; settings: M14, 48 h; how it was run: as §2
# A549 = assay: Antiproliferative activity against human A549 cells after 48 hrs by sulforhodamine B assay; settings: A549, 48 h; how it was run: as §2
# HCT-15 = assay: Antiproliferative activity against human HCT15 cells after 48 hrs by sulforhodamine B assay; settings: HCT-15, 48 h; how it was run: as §2
# RXF 393 = assay: Antiproliferative activity against human RXF393 cells after 48 hrs by sulforhodamine B assay; settings: RXF 393, 48 h; how it was run: as §2
# NCI-H522 = assay: Antiproliferative activity against human NCI-H522 cells after 48 hrs by sulforhodamine B assay; settings: NCI-H522, 48 h; how it was run: as §2
# NCI-H226 = assay: Antiproliferative activity against human NCI-H226 cells after 48 hrs by sulforhodamine B assay; settings: NCI-H226, 48 h; how it was run: as §2
# TK-10 = assay: Antiproliferative activity against human TK10 cells after 48 hrs by sulforhodamine B assay; settings: TK-10, 48 h; how it was run: as §1
# HT-29 = assay: Antiproliferative activity against human HT-29 cells after 48 hrs by sulforhodamine B assay; settings: HT-29, 48 h; how it was run: as §2
# OVCAR-4 = assay: Antiproliferative activity against human OVCAR4 cells after 48 hrs by sulforhodamine B assay; settings: OVCAR-4, 48 h; how it was run: as §2
# 786-0 = assay: Antiproliferative activity against human 786-0 cells after 48 hrs by sulforhodamine B assay; settings: 786-0, 48 h; how it was run: as §2
# [2] = Antiproliferative activity against human HCC2998 cells after 48 hrs by sulforhodamine B assay; settings: HCC 2998, 48 h; how it was run: as §2
# [3] = read-out: pLC50 (the source's name) (converted)
compound,measurement,setting,value
O=C(CCCn1c(=O)c2sc3ncccc3c2n2nnc(-c3ccccc3)c12)NCCc1c[nH]cn1,GI50,UO-31,11.7 µM
same,LC50,UO-31,60.3 µM
same,TGI,UO-31; read-out: pTGI (converted),26.9 µM
same,GI50,HOP-92,17 µM
same,CC50,HOP-92; [3],91.2 µM
same,TGI,HOP-92; read-out: pTGI (converted),39.8 µM
same,GI50,[1],11.2 µM
same,LC50,[1],87.1 µM
same,TGI,[1]; read-out: pTGI (converted),31.6 µM
same,GI50,CAKI-1,2.88 µM
same,CC50,CAKI-1; [3],72.4 µM
same,TGI,CAKI-1; read-out: pTGI (converted),14.5 µM
same,GI50,HOP-62,16.6 µM
same,LC50,HOP-62,61.7 µM
same,TGI,HOP-62; read-out: pTGI (converted),31.6 µM
same,GI50,SK-MEL-28,17 µM
same,LC50,SK-MEL-28,72.4 µM
same,TGI,SK-MEL-28; read-out: pTGI (converted),34.7 µM
same,GI50,MCF7,17.8 µM
same,LC50,MCF7,> 100 µM
same,TGI,MCF7; read-out: pTGI (converted),> 100 µM
same,GI50,SNB-75,15.1 µM
same,LC50 (concentration killing 50% of starting cells),SNB-75,55 µM
same,TGI,SNB-75; read-out: pTGI (converted),28.8 µM
same,GI50,KM12,1.91 µM
same,LC50,KM12,83.2 µM
same,TGI,KM12; read-out: pTGI (converted),24 µM
same,GI50,CCRF-CEM,0.224 µM
same,LC50,CCRF-CEM,> 100 µM
same,TGI,CCRF-CEM; read-out: pTGI (converted),4.47 µM
same,GI50,RPMI-8226,5.13 µM
same,CC50,RPMI-8226; [3],> 100 µM
same,TGI,RPMI-8226; read-out: pTGI (converted),35.5 µM
same,GI50,OVCAR-8,0.0955 µM
same,LC50,OVCAR-8,67.6 µM
same,TGI,OVCAR-8; read-out: pTGI (converted),17.4 µM
same,GI50,SK-MEL-5,16.2 µM
same,LC50,SK-MEL-5,> 100 µM
same,TGI,SK-MEL-5; read-out: pTGI (converted),> 100 µM
same,GI50,SF-268,11.7 µM
same,LC50,SF-268,72.4 µM
same,TGI,SF-268; read-out: pTGI (converted),28.8 µM
same,GI50,Malme-3M,18.2 µM
same,LC50,Malme-3M,75.9 µM
same,TGI,Malme-3M; read-out: pTGI (converted),37.2 µM
same,GI50,NCI-H23,14.5 µM
same,LC50,NCI-H23,70.8 µM
same,TGI,NCI-H23; read-out: pTGI (converted),32.4 µM
same,GI50,NCI-H460,3.63 µM
same,LC50,NCI-H460,42.7 µM
same,TGI,NCI-H460; read-out: pTGI (converted),13.2 µM
same,GI50,UACC-257,18.2 µM
same,LC50,UACC-257,69.2 µM
same,TGI,UACC-257; read-out: pTGI (converted),35.5 µM
same,GI50,M14,3.47 µM
same,LC50,M14,50.1 µM
same,TGI,M14; read-out: pTGI (converted),19.5 µM
same,GI50,A549,8.71 µM
same,LC50,A549,> 100 µM
same,TGI,A549; read-out: pTGI (converted),34.7 µM
same,GI50,HCT-15,5.75 µM
same,LC50,HCT-15,> 100 µM
same,TGI,HCT-15; read-out: pTGI (converted),> 100 µM
same,GI50,RXF 393,14.8 µM
same,LC50,RXF 393,77.6 µM
same,TGI,RXF 393; read-out: pTGI (converted),33.9 µM
same,GI50,NCI-H522,2.95 µM
same,LC50,NCI-H522,60.3 µM
same,TGI,NCI-H522; read-out: pTGI (converted),22.9 µM
same,GI50,NCI-H226,11.7 µM
same,LC50,NCI-H226,74.1 µM
same,TGI,NCI-H226; read-out: pTGI (converted),29.5 µM
same,GI50,TK-10,13.5 µM
same,LC50,TK-10,57.5 µM
same,TGI,TK-10; read-out: pTGI (converted),28.2 µM
same,GI50,HT-29,3.89 µM
same,LC50,HT-29,> 100 µM
same,TGI,HT-29; read-out: pTGI (converted),55 µM
same,GI50,OVCAR-4,15.5 µM
same,LC50 (concentration killing 50% of cells),OVCAR-4,67.6 µM
same,TGI,OVCAR-4; read-out: pTGI (converted),32.4 µM
same,GI50,786-0,12.6 µM
same,CC50,786-0; [3],52.5 µM
same,TGI,786-0; read-out: pTGI (converted),25.7 µM
same,GI50,[2],2.04 µM
same,LC50,[2],> 100 µM
same,TGI,[2]; read-out: pTGI (converted),30.2 µM
